Where a name gives a salt, the structure may show the parent alone.
Experiments:
[1] = Antioxidant activity assessed as inhibition of superoxide radical generation at 1 mM after 5 mins by NBT reduction assay relative to control; format: functional
Summary of the method: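 1 ml NBT solution ([…]), 1 ml NADH ([…]) and 1 ml compound (1 mM) mixed, all in phosphate buffer pH 7.4. Reaction started with 1 ml PMS ([…]), then incubated 25 °C for 5 min. Absorbance at 560 nm against blank; % inhibition from control and sample absorbances. Ascorbic acid standard; mean of two replicates.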

[2] = Antioxidant activity assessed as inhibition of DPPH radical generation at 1 mM after 30 mins relative to control; format: functional
Summary of the method: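 1 ml of compound (1 mM) mixed with 3.0 ml DPPH (0.5 mmol/L in methanol). Absorbance at 517 nm after 30 min at 37 °C. % scavenging = (A control − A sample)/A control × 100, with control being DPPH alone. Ascorbic acid as standard; mean of two replicates.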

[3] = Antiinflammatory activity assessed as inhibition of heat-induced egg albumin denaturation at 1 mM after 15 mins relative to control; format: functional
Summary of the method: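 Egg albumin from fresh hen's egg (0.4 ml) in PBS pH 6.4 with test solution (1 mM), 10 ml total; water as control. Incubated 37±2 °C for 15 min, then heated 70 °C for 5 min. After cooling, absorbance read at 660 nm against vehicle blank. Diclofenac sodium 1 mM as reference. % inhibition of denaturation calculated from test and control absorbances.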

MCF7 = test: Cytotoxicity against human MCF7 cells after 48 hrs by SRB assay; format: functional; details: MCF7, 48 h; for CC50: read-out: LC50 (the source's name)
Summary of the method: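 MCF-7 cells grown in RPMI-1640 with 10% FCS at 37 °C, 5% CO2. Cells with >97% viability (trypan blue) seeded and grown one day, then exposed to several concentrations for 48 h, in triplicate. Fixed with TCA at 4 °C for 1 h, stained with 0.4% SRB, bound dye dissolved in 0.01 M Tris pH 10.4, OD read at 540 nm. GI50 obtained by regression; TGI and LC50 from Ti/Tz.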

[4] = Antioxidant activity assessed as inhibition of nitric oxide radical generation at 1 mM using sodium nitroprusside after 150 mins by Griess assay relative to control; format: functional
Summary of the method: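 NO generated from 1 ml 10 mM sodium nitroprusside mixed with 1 ml of 1 mM compound in phosphate buffer (0.2 M, pH 7.4). Incubated 25 °C for 150 min, then mixed with 1.0 ml Griess reagent (1% sulphanilamide, 0.1% naphthylethylenediamine dichloride, 2% phosphoric acid). Absorbance read at 546 nm; % inhibition from control and sample absorbances. Ascorbic acid standard; mean of two replicates.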

[5] = (§1) Cytotoxicity against African green monkey Vero cells after 48 hrs by SRB assay; format: cell-based; details: chlorocebus sabaeus, Vero cells
Vero = test: as §1; format: cell-based; details: chlorocebus sabaeus, vero, 48 h

`N#C/C(=C\C=C(/Cl)c1ccc(Br)cc1)C(=O)c1c[nH]c2ccccc12` showed an inhibition [1] of 65.5%, an inhibition [2] of 18.4% and an inhibition [3] of 38.5%. It also gave a GI50 (MCF7) of 72.5 µM, a TGI (MCF7) of 81.5 µM and a CC50 (MCF7) greater than 100 µM. For the same compound, the inhibition [4] was 76.7%.

Compound `COc1ccc(/C(Cl)=C/C=C(\C#N)C(=O)c2c[nH]c3ccc(OC)cc23)cc1` has an inhibition [1] of 60.7%, an inhibition [2] of 16.7% and an inhibition [3] of 79.5%. The GI50 (MCF7) was 87.1 µM, the TGI (MCF7) was greater than 100 µM and the CC50 (MCF7) was greater than 100 µM. It also gave an inhibition [4] of 41.6%.

`COc1ccc(/C(Cl)=C/C=C(\C#N)C(=O)c2c[nH]c3ccc(Br)cc23)cc1OC` showed an inhibition [1] of 80.9%, a GI50 at 48 h [5] of 8.2 µM and an LC50 (Vero) of 51.8 µM. It also gave a TGI (Vero) of 38.4 µM, an inhibition [2] of 11.8% and an inhibition [3] of 21.1%. The GI50 (MCF7) was 31.9 µM, the TGI (MCF7) was greater than 100 µM and the CC50 (MCF7) was greater than 100 µM. It also gave an inhibition [4] of 57.5%.

Compound `COc1cc(/C(Cl)=C/C=C(\C#N)C(=O)c2c[nH]c3ccc(Br)cc23)cc(OC)c1OC` has an inhibition [1] of 50%, a GI50 at 48 h [5] of 7.6 µM and an LC50 (Vero) of 41.5 µM. The TGI (Vero) was 22.1 µM, the inhibition [2] was 26.3% and the inhibition [3] was 90.8%. The GI50 (MCF7) was 30.8 µM, the TGI (MCF7) was 96.5 µM and the CC50 (MCF7) was greater than 100 µM. The inhibition [4] was 36.7%.

In the case of `COc1ccc(/C(Cl)=C/C=C(\C#N)C(=O)c2c[nH]c3ccccc23)cc1`, the inhibition [1] is reported as 61.3%, the inhibition [2] is reported as 23.4% and the inhibition [3] is reported as 80.2%. The GI50 (MCF7) was 47.3 µM, the TGI (MCF7) was greater than 100 µM and the CC50 (MCF7) was greater than 100 µM. It also gave an inhibition [4] of 76.9%.

Work on `Cc1[nH]c2ccccc2c1C(=O)/C(C#N)=C/C=C(\Cl)c1ccc(Br)cc1` yielded an inhibition [1] of 69.1%, an inhibition [2] of 15.8% and an inhibition [3] of 85.3%. For the same compound, the GI50 (MCF7) was 73.9 µM, the TGI (MCF7) was 73.8 µM and the CC50 (MCF7) was greater than 100 µM. It also gave an inhibition [4] of 78.3%.

In the case of `COc1ccc2[nH]cc(C(=O)/C(C#N)=C/C=C(\Cl)c3ccc(OC)c(OC)c3)c2c1`, the inhibition [1] is reported as 58.2%, the inhibition [2] is reported as 34.2% and the inhibition [3] is reported as 87.2%. It also gave a GI50 (MCF7) of 44.9 µM, a TGI (MCF7) greater than 100 µM and a CC50 (MCF7) greater than 100 µM. It also gave an inhibition [4] of 74.2%.

In the case of `COc1ccc(/C(Cl)=C/C=C(\C#N)C(=O)c2c(C)[nH]c3ccccc23)cc1OC`, the inhibition [1] is reported as 66.4%, the GI50 at 48 h [5] is reported as 11.8 µM and the LC50 (Vero) is reported as 65.9 µM. For the same compound, the TGI (Vero) was 41.1 µM, the inhibition [2] was 22.4% and the inhibition [3] was 79.8%. It also gave a GI50 (MCF7) of 29.6 µM, a TGI (MCF7) of 93 µM and a CC50 (MCF7) greater than 100 µM. For the same compound, the inhibition [4] was 75.8%.

Compound `COc1ccc(/C(Cl)=C/C=C(\C#N)C(=O)c2c(C)[nH]c3ccccc23)cc1` has an inhibition [1] of 63.1%, an inhibition [2] of 34.2% and an inhibition [3] of 83.1%. It also gave a GI50 (MCF7) of 56.7 µM, a TGI (MCF7) greater than 100 µM and a CC50 (MCF7) greater than 100 µM. The inhibition [4] was 74%.

With `COc1cc(/C(Cl)=C/C=C(\C#N)C(=O)c2c(C)[nH]c3ccccc23)cc(OC)c1OC` the inhibition [1] was 58.2%, the GI50 at 48 h [5] was 12.4 µM and the LC50 (Vero) was 68.3 µM. For the same compound, the TGI (Vero) was 42.6 µM, the inhibition [2] was 14.5% and the inhibition [3] was 80.7%. For the same compound, the GI50 (MCF7) was less than 0.1 µM, the TGI (MCF7) was 83.7 µM and the CC50 (MCF7) was greater than 100 µM. For the same compound, the inhibition [4] was 74.2%.

Compound `O=C1O[C@H]([C@@H](O)CO)C(O)=C1O` has an inhibition [1] of 74.1%, an inhibition [2] of 44.2% and an inhibition [4] of 42.6%.

`COc1ccc2[nH]cc(C(=O)/C(C#N)=C/C=C(\Cl)c3cc(OC)c(OC)c(OC)c3)c2c1` gave an inhibition [1] of 50%, a GI50 at 48 h [5] of 9.5 µM and an LC50 (Vero) of 45.2 µM. For the same compound, the TGI (Vero) was 12.1 µM, the inhibition [2] was 46% and the inhibition [3] was 84.4%. The GI50 (MCF7) was 39.2 µM, the TGI (MCF7) was greater than 100 µM and the CC50 (MCF7) was greater than 100 µM. The inhibition [4] was 68.3%.

Work on `COc1ccc(/C(Cl)=C/C=C(\C#N)C(=O)c2c[nH]c3ccccc23)cc1OC` yielded an inhibition [1] of 63.6%, an inhibition [2] of 15.8% and an inhibition [3] of 85.3%. It also gave a GI50 (MCF7) of 44.2 µM, a TGI (MCF7) greater than 100 µM and a CC50 (MCF7) greater than 100 µM. It also gave an inhibition [4] of 75%.

For `COc1ccc2[nH]cc(C(=O)/C(C#N)=C/C=C(\Cl)c3ccc(Br)cc3)c2c1`, the inhibition [1] was 54.5%, the inhibition [2] was 40.8% and the inhibition [3] was 88.1%. The GI50 (MCF7) was 79.9 µM, the TGI (MCF7) was greater than 100 µM and the CC50 (MCF7) was greater than 100 µM. It also gave an inhibition [4] of 76.7%.

In the case of `COc1cccc2c1C(=O)c1c(O)c3c(c(O)c1C2=O)C[C@@](O)(C(=O)CO)C[C@@H]3O[C@H]1C[C@H](N)[C@H](O)[C@H](C)O1` [DOXORUBICIN HYDROCHLORIDE], the GI50 at 48 h [5] is reported as 19 µM, the LC50 (Vero) is reported as 52.6 µM and the TGI (Vero) is reported as greater than 10 µM. For the same compound, the GI50 (MCF7) was less than 0.1 µM, the TGI (MCF7) was 11 µM and the CC50 (MCF7) was 97.1 µM.

`O=C(O)Cc1ccccc1Nc1c(Cl)cccc1Cl` showed an inhibition [3] of 90.2%.

`COc1ccc(/C(Cl)=C/C=C(\C#N)C(=O)c2c[nH]c3ccc(Br)cc23)cc1` showed an inhibition [1] of 62.2%, an inhibition [2] of 15.6% and an inhibition [3] of 78.2%. The GI50 (MCF7) was 80.3 µM, the TGI (MCF7) was greater than 100 µM and the CC50 (MCF7) was greater than 100 µM. The inhibition [4] was 56.2%.

In the case of `N#C/C(=C\C=C(/Cl)c1ccc(Br)cc1)C(=O)c1c[nH]c2ccc(Br)cc12`, the inhibition [1] is reported as 83.6%, the inhibition [2] is reported as 15.8% and the inhibition [3] is reported as 90.8%. For the same compound, the GI50 (MCF7) was greater than 100 µM, the TGI (MCF7) was greater than 100 µM and the CC50 (MCF7) was greater than 100 µM. For the same compound, the inhibition [4] was 67.5%.

In the case of `COc1cc(/C(Cl)=C/C=C(\C#N)C(=O)c2c[nH]c3ccccc23)cc(OC)c1OC`, the inhibition [1] is reported as 59.1%, the GI50 at 48 h [5] is reported as 16.2 µM and the LC50 (Vero) is reported as 54.2 µM. It also gave a TGI (Vero) of 35.9 µM, an inhibition [2] of 21.1% and an inhibition [3] of 86.2%. For the same compound, the GI50 (MCF7) was 4 µM, the TGI (MCF7) was 94.3 µM and the CC50 (MCF7) was greater than 100 µM. For the same compound, the inhibition [4] was 73.3%.

From ChEMBL document CHEMBL4004879, “Synthesis of extended conjugated indolyl chalcones as potent anti-breast cancer, anti-inflammatory and antioxidant agents” (Bioorg Med Chem Lett, 2017)
